{"source": "ChEMBL document CHEMBL2157939", "about": "(J Med Chem, 2012)", "key": {"[1]": {"test": "Apparent permeability across human Caco2 cells at 200 uM by LC/MS analysis", "type": "ADME, cell-based", "details": "Caco-2", "method_in_brief": "(§1)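 Caco-2 monolayers (passages 55−75; DMEM with 10% FBS, 1% L-glutamine, 1% nonessential amino acids, 37 °C, 5% CO2) used for apparent permeability; compound quantified by LC-MS.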"}, "Plasma": {"test_system": "Plasma", "test": "Plasma concentration in Sprague-Dawley rat at 10 umol/kg, po from 30 to 60 mins by LC/MS analysis", "type": "ADME, organism-based", "details": "in vivo, BLD = below limit of detection", "method_in_brief": "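Male SD rats, 280−310 g, gavaged with 500 μL of […] aqueous solution (10 μmol/kg). Tail-vein blood at 30, 60, 90 min into heparin tubes; plasma protein-precipitated with 3 volumes acetonitrile, supernatant quantified by LC-MS; n = 4.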"}, "Rattus norvegicus [2]": {"test_system": "Rattus norvegicus", "test": "Antinociceptive activity in Sprague-Dawley rat chronic constriction injury model assessed as paw withdrawal threshold to von Frey filament-induced pain 16 umol/kg, iv administered as bolus injection measured at 15 mins", "type": "functional, organism-based", "method_in_brief": "(§2)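 Male SD rats (160−200 g at purchase) with CCI of left sciatic nerve (four loose silk ligatures, Bennett-Xie) under isoflurane. Single iv bolus doses 0.16 to 16 μmol/kg.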"}, "Rattus norvegicus [3]": {"test_system": "Rattus norvegicus", "test": "Antinociceptive activity in Sprague-Dawley rat chronic constriction model assessed as reduction in Von Frey filament-induced mechanical allodynia in contralateral hind paw at 2 umol/kg, iv administered as bolus injection", "type": "functional, organism-based"}, "Rattus norvegicus [4]": {"test_system": "Rattus norvegicus", "test": "Antinociceptive activity in iv dosed Sprague-Dawley rat chronic constriction injury model assessed as paw withdrawal threshold to von Frey filament-induced pain administered as bolus injection", "type": "functional", "method_in_brief": "as §2"}, "Rattus norvegicus [5]": {"test_system": "Rattus norvegicus", "test": "Antinociceptive activity in Sprague-Dawley rat chronic constriction injury model assessed as reduction in Von Frey filament-induced mechanical allodynia in ipsilateral hind paw at 8 umol/kg, po", "type": "functional, organism-based"}, "Rattus norvegicus [6]": {"test_system": "Rattus norvegicus", "test": "Antinociceptive activity in Sprague-Dawley rat chronic constriction model assessed as reduction in Von Frey filament-induced mechanical allodynia in contralateral hind paw at 8 umol/kg, po", "type": "functional, organism-based"}, "Rattus norvegicus [7]": {"test_system": "Rattus norvegicus", "test": "Antinociceptive activity in po dosed Sprague-Dawley rat chronic constriction injury model assessed as reduction in Von Frey filament-induced mechanical allodynia in ipsilateral hind paw", "type": "functional"}, "Rattus norvegicus [8]": {"test_system": "Rattus norvegicus", "test": "Antinociceptive activity in Sprague-Dawley rat chronic constriction model assessed as reduction in Von Frey filament-induced mechanical allodynia in ipsilateral hind paw at 2 umol/kg, iv administered as bolus injection 5 mins post-naloxone coadministration", "type": "functional, organism-based", "method_in_brief": "(§3)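 CCI rats (n = 6) given single sc naloxone hydrochloride 10 mg/kg or vehicle 5 min before single iv bolus of test item.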"}, "Rattus norvegicus [9]": {"test_system": "Rattus norvegicus", "test": "Antinociceptive activity in Sprague-Dawley rat chronic constriction injury model assessed as reduction in Von Frey filament-induced mechanical allodynia in ipsilateral hind paw at 8 and 16 umol/kg, po at 0.75 to 1 hr", "type": "functional, organism-based"}, "Mu-type opioid receptor [10]": {"target": "T1, Mu-type opioid receptor (Homo sapiens, UniProt P35372)", "T1 sequence (P35372 whole entry)": "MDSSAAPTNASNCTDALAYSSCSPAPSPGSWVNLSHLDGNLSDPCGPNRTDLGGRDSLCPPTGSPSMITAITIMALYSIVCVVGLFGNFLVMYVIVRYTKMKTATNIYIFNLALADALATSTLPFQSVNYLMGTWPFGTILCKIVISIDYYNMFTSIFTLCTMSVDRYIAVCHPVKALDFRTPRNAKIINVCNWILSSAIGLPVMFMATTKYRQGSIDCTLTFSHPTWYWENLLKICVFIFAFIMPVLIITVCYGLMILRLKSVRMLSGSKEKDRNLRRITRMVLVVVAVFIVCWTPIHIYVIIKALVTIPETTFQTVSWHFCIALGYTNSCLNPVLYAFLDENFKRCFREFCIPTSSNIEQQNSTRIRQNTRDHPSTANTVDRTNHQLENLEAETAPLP", "test": "Agonist activity at mu-opioid receptor in human SH-SY5Y cells assessed as inhibition of forskolin-stimulated cAMP accumulation after 30 mins by immunoassay", "type": "functional, cell-based"}, "Caco-2 [11]": {"test_system": "Caco-2", "test": "Permeability across human Caco2 cells at 200 µM by LC/MS analysis in presence of galactose", "type": "ADME, cell-based", "details": "caco-2, 200 µM", "method_in_brief": "as §1"}, "Rattus norvegicus [12]": {"test_system": "Rattus norvegicus", "test": "Effect on gastrointestinal motility in fasted Sprague-Dawley rat assessed as gastrointestinal propulsion of charcoal meal at 16 umol/kg, po administered prior to charcoal meal measured after 1 hr ( Rvb = 66.5 3.8% )", "type": "ADME, organism-based", "details": "in vivo", "method_in_brief": "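Rats 200−250 g fasted ~16 h (water allowed), n = 8 per group, dosed orally just before gavage of 1 mL aqueous 10% activated charcoal/5% gum Arabic. Killed 1 h later (ip pentobarbital, cervical dislocation); small intestine length pylorus to ileocecal junction and farthest charcoal front measured as % propulsion.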"}, "Rattus norvegicus [13]": {"test_system": "Rattus norvegicus", "test": "Antinociceptive activity in Sprague-Dawley rat chronic constriction model assessed as reduction in Von Frey filament-induced mechanical allodynia in ipsilateral hind paw at 5 umol/kg, iv administered as bolus injection 5 mins post-naloxone coadministration", "type": "functional, organism-based", "method_in_brief": "as §3"}, "[14]": {"test": "Half life in human plasma at 1 mg/ml by RP-HPLC analysis", "type": "ADME, cell-free"}, "Rattus norvegicus [15]": {"test_system": "Rattus norvegicus", "test": "Antinociceptive activity in Sprague-Dawley rat chronic constriction injury model assessed as paw withdrawal threshold to von Frey filament-induced pain at 5 and 16 umol/kg, iv administered as bolus injection measured at 15 mins", "type": "functional, organism-based", "method_in_brief": "as §2"}, "Rattus norvegicus [16]": {"test_system": "Rattus norvegicus", "test": "Induction of constipation in fasted Sprague-Dawley rat assessed as inhibition of castor oil-induced diarrhea at 16 umol/kg, po administered 5 mins prior to castor-oil challenge measured up to 8 hrs", "type": "organism-based", "details": "in vivo", "method_in_brief": "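Drug-naive rats, 200−250 g, fasted ~16 h with water, then 1 h in individual wire-mesh cages without food or water. Oral test item or vehicle; 5 min later 1 mL castor oil by gavage. Diarrhea presence checked hourly to 8 h, scored by fecal boli weight and consistency.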"}, "[17]": {"target": "Delta-type opioid receptor (Homo sapiens, UniProt P41143)", "sequence (P41143 whole entry)": "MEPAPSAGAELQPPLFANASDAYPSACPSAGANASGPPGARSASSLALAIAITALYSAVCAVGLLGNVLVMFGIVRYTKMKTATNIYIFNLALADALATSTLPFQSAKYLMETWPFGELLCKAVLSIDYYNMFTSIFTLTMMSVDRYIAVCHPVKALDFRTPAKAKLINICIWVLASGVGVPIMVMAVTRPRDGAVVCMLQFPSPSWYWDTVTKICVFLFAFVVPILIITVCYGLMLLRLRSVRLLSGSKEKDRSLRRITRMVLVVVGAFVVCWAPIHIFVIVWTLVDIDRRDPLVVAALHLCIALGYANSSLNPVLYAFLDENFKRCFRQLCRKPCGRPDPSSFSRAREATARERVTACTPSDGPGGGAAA", "test": "Displacement of [3H]DPDPE from delta-opioid receptor expressed in CHOK1 cells after overnight incubation by scintillation proximity assay", "type": "cell-based, CHO-K1", "method_in_brief": "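Competitive displacement of [3H]DPDPE from human DOR in membranes of stably transfected CHOK1 cells, WGA-coated SPA beads. Eight concentrations, 10 pM to 1 μM; three independent experiments in triplicate, mean ± SEM.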"}, "Rattus norvegicus [18]": {"test_system": "Rattus norvegicus", "test": "Antinociceptive activity in Sprague-Dawley rat chronic constriction model assessed as reduction in Von Frey filament-induced mechanical allodynia in contralateral hind paw at 5 umol/kg, iv administered as bolus injection", "type": "functional, organism-based"}, "Rattus norvegicus [19]": {"test_system": "Rattus norvegicus", "test": "Antinociceptive activity in Sprague-Dawley rat chronic constriction injury model assessed as paw withdrawal threshold to von Frey filament-induced pain at 5 and 16 umol/kg, iv administered as bolus injection measured up to 1.5 hrs", "type": "functional, organism-based", "method_in_brief": "as §2"}, "[20]": {"test": "Selectivity ratio of Ki for kappa-opioid receptor to Ki for mu-opioid receptor", "method_in_brief": "(§4)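 Competitive displacement scintillation proximity assay on frozen membranes from CHO-K1 cells stably expressing human MOR, DOR or KOR, with wheatgerm agglutinin-coated SPA beads. Labels: MOR [3H]DAMGO, DOR [3H]DPDPE, KOR [3H]diprenorphine. Eight compound concentrations from 10 pM to 1 μM. Three independent experiments, each in triplicate, reported as mean ± SEM. The ratio is each Ki divided by the MOR Ki.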"}, "Caco-2 [21]": {"test_system": "Caco-2", "test": "Permeability across human Caco2 cells at 200 µM by LC/MS analysis in presence of glucose", "type": "ADME, cell-based", "details": "caco-2, 200 µM", "method_in_brief": "as §1"}, "Mu-type opioid receptor [22]": {"target": "T1, Mu-type opioid receptor", "test": "Displacement of [3H]DAMGO from mu-opioid receptor expressed in CHOK1 cells after overnight incubation by scintillation proximity assay", "type": "cell-based, CHO-K1"}, "Caco-2 [23]": {"test_system": "Caco-2", "test": "Permeability across human Caco2 cells at 200 µM by LC/MS analysis in presence of lactose", "type": "ADME, cell-based", "details": "caco-2, 200 µM", "method_in_brief": "as §1"}, "[24]": {"test": "Selectivity ratio of Ki for delta-opioid receptor to Ki for mu-opioid receptor", "method_in_brief": "as §4"}, "Rattus norvegicus [25]": {"test_system": "Rattus norvegicus", "test": "Antinociceptive activity in Sprague-Dawley rat chronic constriction injury model assessed as reduction in Von Frey filament-induced mechanical allodynia in ipsilateral hind paw at 8 and 16 umol/kg, po up to 2 hrs", "type": "functional, organism-based"}}, "note": "pIC50, pKi: −log10 of the molar value. Activity calls are given as the source filed them.", "data": [{"smiles": "NC(=O)[C@H](Cc1ccccc1)NC(=O)[C@H](Cc1c[nH]c2ccccc12)NC(=O)[C@@H]1CCCN1C(=O)[C@@H](N)Cc1ccc(O)cc1", "note": "[ENDOMORPHIN-1]", "values": [{"measurement": "Papp at 200 µM", "setting": "[1]", "value": 0.11, "unit": "×10⁻⁶ cm/s"}, {"measurement": "Cp", "setting": "Plasma", "value": "BLD"}, {"measurement": "Activity", "setting": "Rattus norvegicus [2]", "value": "inactive"}]}, {"smiles": "CN1CC[C@]23c4c5ccc(O)c4O[C@H]2[C@@H](O)C=C[C@H]3[C@H]1C5", "note": "[MORPHINE]", "values": [{"measurement": "Activity", "setting": "Rattus norvegicus [3]", "value": "Active"}, {"measurement": "ED50", "setting": "Rattus norvegicus [4]", "value": 2.6, "unit": "µmol/kg"}, {"measurement": "Activity", "setting": "Rattus norvegicus [5]", "value": "Active"}, {"measurement": "Activity", "setting": "Rattus norvegicus [6]", "value": "Active"}, {"measurement": "ED50", "setting": "Rattus norvegicus [7]", "value": 20.7, "unit": "µmol/kg"}, {"measurement": "Activity", "setting": "Rattus norvegicus [8]", "value": "inactive"}]}, {"smiles": "CC(C)NCC(O)COc1cccc2ccccc12", "note": "(configuration not stated) [PROPRANOLOL]", "values": [{"measurement": "Papp at 200 µM", "setting": "[1]", "value": 150, "unit": "×10⁻⁶ cm/s"}]}, {"smiles": "NC(=O)[C@H](Cc1ccccc1)NC(=O)[C@H](Cc1c[nH]c2ccccc12)NC(=O)[C@@H]1CCCN1C(=O)[C@H](Cc1ccc(O)cc1)NC(=O)CCC(=O)N[C@@H]1O[C@H](CO)[C@@H](O[C@@H]2O[C@H](CO)[C@H](O)[C@H](O)[C@H]2O)[C@H](O)[C@H]1O", "values": [{"measurement": "Activity", "setting": "Rattus norvegicus [9]", "value": "Active"}, {"measurement": "pIC50", "setting": "Mu-type opioid receptor [10]", "value": 6.23}, {"measurement": "permeability", "setting": "Caco-2 [11]", "value": "impermeable"}, {"measurement": "Papp at 200 µM", "setting": "[1]", "value": 76, "unit": "×10⁻⁶ cm/s"}, {"measurement": "Activity", "setting": "Rattus norvegicus [12]", "value": 58.5, "unit": "%"}, {"measurement": "Activity", "setting": "Rattus norvegicus [13]", "value": "inactive"}, {"measurement": "ED50", "setting": "Rattus norvegicus [4]", "value": 8.3, "unit": "µmol/kg"}, {"measurement": "half-life at 1 mg/ml", "setting": "[14]", "value": 57.3, "unit": "min"}, {"measurement": "Activity", "setting": "Rattus norvegicus [6]", "value": "inactive"}, {"measurement": "Activity", "setting": "Rattus norvegicus [15]", "value": "Active"}, {"measurement": "Activity", "setting": "Rattus norvegicus [16]", "value": "Non-toxic"}, {"measurement": "pKi", "setting": "[17]", "value": 5.32}, {"measurement": "Activity", "setting": "Rattus norvegicus [18]", "value": "inactive"}, {"measurement": "Activity", "setting": "Rattus norvegicus [19]", "value": "Active"}, {"measurement": "Ratio Ki", "setting": "[20]", "value": 105}, {"measurement": "permeability", "setting": "Caco-2 [21]", "value": "permeable"}, {"measurement": "pKi", "setting": "Mu-type opioid receptor [22]", "value": 7.83}, {"measurement": "Activity", "setting": "Rattus norvegicus [7]", "value": "Dose-dependent effect"}, {"measurement": "ED50", "setting": "Rattus norvegicus [7]", "value": 19.6, "unit": "µmol/kg"}, {"measurement": "permeability", "setting": "Caco-2 [23]", "value": "impermeable"}, {"measurement": "Ratio Ki", "setting": "[24]", "value": 319}, {"measurement": "Activity", "setting": "Rattus norvegicus [25]", "value": "Active"}]}]}
